Laboratory results as given in ChEMBL document CHEMBL1145612, “Antagonists of the human adenosine A2A receptor. Part 2: Design and synthesis of 4-arylthieno[3,2-d]pyrimidine derivatives” (Bioorg Med Chem Lett, 2008).
Active and inactive are the calls of the source. The rule behind the calls is not given here.

Columns and labels:
[1] = tested on: Mus musculus; experiment: Reversal of haloperidol-induced hypolocomotion in mouse at 30 mg/kg, ip; assay type: functional, organism-based; set-up: dose 30 mg/kg
Method in brief: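 Haloperidol-induced hypolocomotion model in mice. Test compound was given intraperitoneally at 30 mg kg-1, and reversal of the reduced locomotion was assessed.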

[2] = molecular target: T1, Adenosine receptor A2a (Homo sapiens, UniProt P29274); experiment: Agonist activity at human recombinant adenosine A2A receptor expressed in CHO cells assessed as calcium mobilization by FLIPR assay; assay type: functional, cell-based
T1 sequence (P29274 whole entry): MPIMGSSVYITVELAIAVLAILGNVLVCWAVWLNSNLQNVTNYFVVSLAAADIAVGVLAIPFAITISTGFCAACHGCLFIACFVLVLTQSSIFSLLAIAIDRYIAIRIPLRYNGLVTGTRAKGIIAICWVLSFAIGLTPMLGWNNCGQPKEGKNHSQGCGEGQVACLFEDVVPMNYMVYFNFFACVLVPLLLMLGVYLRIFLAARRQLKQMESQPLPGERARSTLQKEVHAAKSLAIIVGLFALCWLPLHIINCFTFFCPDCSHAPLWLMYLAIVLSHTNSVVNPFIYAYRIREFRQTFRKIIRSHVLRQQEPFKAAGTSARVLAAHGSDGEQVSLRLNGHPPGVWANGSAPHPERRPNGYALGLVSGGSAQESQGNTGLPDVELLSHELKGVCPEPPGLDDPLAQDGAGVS

[3] = molecular target: T2, Adenosine receptor A1 (Homo sapiens, UniProt P30542); experiment: Binding affinity at human adenosine A1 receptor
T2 sequence (P30542 whole entry): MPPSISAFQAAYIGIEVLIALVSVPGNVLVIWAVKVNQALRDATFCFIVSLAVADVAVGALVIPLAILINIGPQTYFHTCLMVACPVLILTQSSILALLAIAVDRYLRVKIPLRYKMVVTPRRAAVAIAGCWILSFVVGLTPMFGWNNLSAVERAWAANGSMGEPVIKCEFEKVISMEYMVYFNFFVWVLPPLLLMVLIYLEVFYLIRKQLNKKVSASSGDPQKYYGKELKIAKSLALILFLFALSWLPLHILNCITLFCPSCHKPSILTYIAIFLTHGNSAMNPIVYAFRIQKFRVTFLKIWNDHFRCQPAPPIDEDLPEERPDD

[4] = molecular target: T1, Adenosine receptor A2a; experiment: Binding affinity at human adenosine A2A receptor
[5] = molecular target: T3, Adenosine receptor A3 (Homo sapiens, UniProt P0DMS8); experiment: Binding affinity at human adenosine A3 receptor
T3 sequence (P0DMS8 whole entry): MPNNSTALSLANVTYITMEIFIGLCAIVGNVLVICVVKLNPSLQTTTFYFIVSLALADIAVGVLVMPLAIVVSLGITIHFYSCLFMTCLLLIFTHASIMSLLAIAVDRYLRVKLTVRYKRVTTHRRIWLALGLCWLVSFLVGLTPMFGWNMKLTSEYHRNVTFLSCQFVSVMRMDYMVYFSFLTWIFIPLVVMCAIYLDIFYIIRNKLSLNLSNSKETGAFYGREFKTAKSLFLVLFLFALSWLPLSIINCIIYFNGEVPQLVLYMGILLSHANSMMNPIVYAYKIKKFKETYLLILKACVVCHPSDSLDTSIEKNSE

[6] = tested on: Mus musculus; experiment: Reversal of haloperidol-induced hypolocomotion in mouse at 10 mg/kg, sc; assay type: functional, organism-based; set-up: dose 10 mg/kg
[7] = molecular target: T4, Adenosine receptor A2b (Homo sapiens, UniProt P29275); experiment: Binding affinity at human adenosine A2B receptor
T4 sequence (P29275 whole entry): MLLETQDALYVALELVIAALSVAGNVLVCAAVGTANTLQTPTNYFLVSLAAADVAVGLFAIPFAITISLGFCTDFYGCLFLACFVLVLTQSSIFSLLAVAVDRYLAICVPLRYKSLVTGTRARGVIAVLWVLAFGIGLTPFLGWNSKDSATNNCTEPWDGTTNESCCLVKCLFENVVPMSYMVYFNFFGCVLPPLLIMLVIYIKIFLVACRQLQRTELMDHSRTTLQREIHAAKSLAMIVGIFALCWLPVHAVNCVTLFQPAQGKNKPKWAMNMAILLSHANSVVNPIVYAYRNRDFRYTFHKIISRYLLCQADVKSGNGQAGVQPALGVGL

## Nc1nc(-c2ccco2)c2sccc2n1
[1]
  Activity: Active
[2]
  EC50: > 10000 nM

## Cc1nc(-c2nc(N(C)C)nc3ccsc23)sc1C
[3]
  Ki: 254 nM
[1]
  Activity: inactive
[4]
  Ki: 6.6 nM
[2]
  EC50: > 10000 nM

## Clc1nc(-c2cccs2)c2sccc2n1
[3]
  Ki: 2040 nM
[1]
  Activity: inactive
[4]
  Ki: 391 nM
[2]
  EC50: > 10000 nM

## CCc1nc(-c2cccc(C)n2)c2sccc2n1
[3]
  Ki: 1270 nM
[1]
  Activity: inactive

## CN(C)c1nc(-c2cn[nH]c2)c2sccc2n1
[3]
  Ki: 5510 nM
[4]
  Ki: 3080 nM
[2]
  EC50: > 10000 nM

## CNc1nc(-c2ccco2)c2sccc2n1
[3]
  Ki: 568 nM
[1]
  Activity: Active
[4]
  Ki: 40 nM
[2]
  EC50: > 10000 nM

## Cc1cnc(-c2nc(N(C)C)nc3ccsc23)s1
[3]
  Ki: 908 nM
[1]
  Activity: inactive
[4]
  Ki: 5.7 nM
[2]
  EC50: > 10000 nM

## Nc1nc(-c2nccs2)c2sccc2n1
[3]
  Ki: 675 nM
[1]
  Activity: Active
[2]
  EC50: > 10000 nM

## OC[C@H]1CCCN1c1nc(-c2nccs2)c2sccc2n1
[3]
  Ki: 250 nM
[1]
  Activity: Active

## CN(C)c1nc(-c2ccccn2)c2sccc2n1
[3]
  Ki: 1590 nM
[4]
  Ki: 26 nM
[2]
  EC50: > 10000 nM

## c1csc(-c2nc(C3CC3)nc3ccsc23)n1
[3]
  Ki: 259 nM
[5]
  Ki: 945 nM
[1]
  Activity: Active
[6]
  Activity: Active
[7]
  Ki: 910 nM

## Clc1nc(-c2nccs2)c2sccc2n1
[3]
  Ki: 615 nM
[4]
  Ki: 20 nM
[2]
  EC50: > 10000 nM

## CCc1nc(-c2ccco2)c2sccc2n1
[3]
  Ki: 3210 nM
[4]
  Ki: 30 nM
[2]
  EC50: > 10000 nM

## OCCNc1nc(-c2nccs2)c2sccc2n1
[3]
  Ki: 57 nM
[1]
  Activity: Active
[4]
  Ki: 18 nM
[2]
  EC50: > 10000 nM

## CC(C)(C)c1nc(-c2nccs2)c2sccc2n1
[3]
  Ki: 240 nM
[1]
  Activity: inactive
[4]
  Ki: 3.1 nM
[2]
  EC50: > 10000 nM

## CCc1nc(-c2nc(C)cs2)c2sccc2n1
[3]
  Ki: 413 nM
[1]
  Activity: Active
[4]
  Ki: 2.1 nM
[2]
  EC50: > 10000 nM

## Cc1csc(-c2nc(N(C)C)nc3ccsc23)n1
[3]
  Ki: 303 nM
[1]
  Activity: Active

## CCNc1nc(-c2cccs2)c2sccc2n1
[3]
  Ki: 813 nM
[1]
  Activity: inactive
[4]
  Ki: 154 nM
[2]
  EC50: > 10000 nM

## CN(C)c1nc(-c2ncc[nH]2)c2sccc2n1
[3]
  Ki: 5770 nM
[1]
  Activity: Active
[4]
  Ki: 299 nM
[2]
  EC50: > 10000 nM

## CN(C)c1nc(-c2nccs2)c2sccc2n1
[3]
  Ki: 366 nM
[5]
  Ki: 1760 nM
[1]
  Activity: Active
[4]
  Ki: 2.3 nM
[2]
  EC50: > 10000 nM
[7]
  Ki: 1560 nM

## COc1nc(-c2cccs2)c2sccc2n1
[3]
  Ki: 1590 nM
[1]
  Activity: inactive
[4]
  Ki: 444 nM
[2]
  EC50: > 10000 nM

## CCc1nc(-c2ncc[nH]2)c2sccc2n1
[3]
  Ki: 5530 nM
[1]
  Activity: Active
[4]
  Ki: 142 nM
[2]
  EC50: > 10000 nM

## CN(C)c1nc(-c2cnccn2)c2sccc2n1
[3]
  Ki: 990 nM
[1]
  Activity: inactive
[4]
  Ki: 81 nM
[2]
  EC50: > 10000 nM

## CN(C)c1nc(-c2ccoc2)c2sccc2n1
[3]
  Ki: 3470 nM
[4]
  Ki: 748 nM
[2]
  EC50: > 10000 nM

## CN(C)c1nc(-c2cccs2)c2sccc2n1
[3]
  Ki: 1960 nM
[1]
  Activity: inactive
[4]
  Ki: 55 nM
[2]
  EC50: > 10000 nM

## CC(C)c1nc(-c2nccs2)c2sccc2n1
[3]
  Ki: 208 nM
[5]
  Ki: 476 nM
[1]
  Activity: Active
[4]
  Ki: 1.4 nM
[2]
  EC50: > 10000 nM
[7]
  Ki: 865 nM

## OCCNc1nc(-c2cccs2)c2sccc2n1
[3]
  Ki: 401 nM
[1]
  Activity: Active
[4]
  Ki: 172 nM
[2]
  EC50: > 10000 nM

## CCc1nc(-c2ccccn2)c2sccc2n1
[3]
  Ki: 917 nM
[1]
  Activity: Active
[4]
  Ki: 13 nM
[2]
  EC50: > 10000 nM

## CCc1nc(-c2cccs2)c2sccc2n1
[3]
  Ki: 1470 nM
[1]
  Activity: inactive
[4]
  Ki: 69 nM
[2]
  EC50: > 10000 nM

## CCc1nc(-n2nccn2)c2sccc2n1
[3]
  Ki: 4940 nM
[4]
  Ki: 779 nM
[2]
  EC50: > 10000 nM

## CCNc1nc(-c2ccco2)c2sccc2n1
[3]
  Ki: 375 nM
[1]
  Activity: Active
[4]
  Ki: 58 nM
[2]
  EC50: > 10000 nM

## Cc1ccc(-c2nc(N(C)C)nc3ccsc23)nc1
[3]
  Ki: 1260 nM
[1]
  Activity: inactive
[4]
  Ki: 19 nM
[2]
  EC50: > 10000 nM

## OCCNc1nc(-c2ccco2)c2sccc2n1
[3]
  Ki: 868 nM
[1]
  Activity: inactive
[4]
  Ki: 203 nM
[2]
  EC50: > 10000 nM

## CCc1nc(-c2ccoc2)c2sccc2n1
[3]
  Ki: 10000 nM
[4]
  Ki: 681 nM
[2]
  EC50: > 10000 nM

## CN(C)c1nc(-c2cc3ccccc3s2)c2sccc2n1
[3]
  Ki: 1260 nM
[4]
  Ki: 1330 nM
[2]
  EC50: > 10000 nM

## OC[C@@H]1CCCN1c1nc(-c2nccs2)c2sccc2n1
[3]
  Ki: 14 nM
[5]
  Ki: 456 nM
[1]
  Activity: Active
[7]
  Ki: 2480 nM

## CN(C)c1nc(-c2nccn2C)c2sccc2n1
[3]
  Ki: 1100 nM
[1]
  Activity: inactive
[4]
  Ki: 14 nM
[2]
  EC50: > 10000 nM

## CCc1nc(-c2nccs2)c2sccc2n1
[3]
  Ki: 388 nM
[5]
  Ki: 1810 nM
[1]
  Activity: Active
[4]
  Ki: 1.6 nM
[2]
  EC50: > 10000 nM
[7]
  Ki: 721 nM

## CN(C)c1nc(-c2ccco2)c2sccc2n1
[3]
  Ki: 2200 nM
[1]
  Activity: Active
[4]
  Ki: 60 nM
[2]
  EC50: > 10000 nM
